Assay results as given in ChEMBL document CHEMBL1629614, “Inhibition of methionyl-tRNA synthetase by REP8839 and effects of resistance mutations on enzyme activity” (Antimicrob Agents Chemother, 2009).

Legend:
[1] = compound: C=C(F)c1sc(CNCCCNc2cc(=O)c3ccccc3[nH]2)c(C)c1Br; assay: Activity of Thermus thermophilus HB8 MetRS by ATP:PPi exchange assay in presence of ATP
[2] = compound: C=C(F)c1sc(CNCCCNc2cc(=O)c3ccccc3[nH]2)c(C)c1Br; assay: Activity of Thermus thermophilus HB8 MetRS by ATP:PPi exchange assay in presence of methionine
[3] = compound: C=C(F)c1sc(CNCCCNc2cc(=O)c3ccccc3[nH]2)c(C)c1Br; assay: Activity of Staphylococcus aureus MetRS L213W mutant by ATP:PPi exchange assay in presence of methionine
How it was run: (§1)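 Purified S. aureus MetRS (wild type or mutant; E. coli-expressed, ammonium sulfate cut, anion exchange) at 30 nM. ATP:PPi exchange at 30°C in 100 mM Tris-HCl pH 8.0, 5–10 mM Mg acetate, 80 mM KCl, 2.5 mM DTT, [32P]PPi plus cold PPi equal to ATP. Quenched with EDTA over 1–10 min, PEI-cellulose TLC, phosphorimager. Initial velocities versus varied ATP or methionine fit to Michaelis-Menten.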

[4] = compound: C=C(F)c1sc(CNCCCNc2cc(=O)c3ccccc3[nH]2)c(C)c1Br; assay: Activity of streptococcus aureus MetRS L213W mutant by scintillation proximity assay in presence of tRNA; settings: Staphylococcus aureus
[5] = compound: C=C(F)c1sc(CNCCCNc2cc(=O)c3ccccc3[nH]2)c(C)c1Br; assay: Activity of Staphylococcus aureus MetRS L213W mutant by ATP:PPi exchange assay in presence of ATP; how it was run: as §1
[6] = compound: C=C(F)c1sc(CNCCCNc2cc(=O)c3ccccc3[nH]2)c(C)c1Br; assay: Ratio of Kcat to Km for Staphylococcus aureus MetRS L213W mutant in presence of tRNA
How it was run: (§2)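 Purified recombinant S. aureus MetRS was assayed by tRNA aminoacylation at 30°C for 1 to 7.5 min to obtain initial rates. Buffer was Tris pH 8.0 with Mg acetate, 2.5 mM ATP, KCl, DTT, BSA, [3H]methionine and crude E. coli tRNA. Reactions were EDTA-stopped, and charged tRNA was read by scintillation proximity with polylysine beads at pH 2.0.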

[7] = compound: C=C(F)c1sc(CNCCCNc2cc(=O)c3ccccc3[nH]2)c(C)c1Br; assay: Ratio of Kcat to Km for Staphylococcus aureus MetRS L213W mutant in presence of ATP
How it was run: (§3)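 Purified recombinant S. aureus MetRS (30 nM) was assayed by ATP:PPi exchange at 30°C in Tris pH 8.0 with Mg acetate, KCl and DTT. [32P]PPi was matched to ATP, and ATP or methionine was varied. Time points from 1 to 10 min were quenched with EDTA, separated by PEI-cellulose TLC and read by phosphorimager. Initial rates were fitted to Michaelis-Menten.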

[8] = compound: C=C(F)c1sc(CNCCCNc2cc(=O)c3ccccc3[nH]2)c(C)c1Br; assay: Ratio of Kcat to Km for Staphylococcus aureus MetRS L213W mutant in presence of methionine; how it was run: as §3
[9] = compound: C=C(F)c1sc(CNCCCNc2cc(=O)c3ccccc3[nH]2)c(C)c1Br; assay: Ratio of Kcat to Km for Staphylococcus aureus MetRS A247E mutant in presence of ATP; how it was run: as §3
[10] = compound: C=C(F)c1sc(CNCCCNc2cc(=O)c3ccccc3[nH]2)c(C)c1Br; assay: Ratio of Kcat to Km for Staphylococcus aureus MetRS A247E mutant in presence of methionine; how it was run: as §3
[11] = compound: C=C(F)c1sc(CNCCCNc2cc(=O)c3ccccc3[nH]2)c(C)c1Br; assay: Activity of Staphylococcus aureus MetRS A247E mutant by ATP:PPi exchange assay in presence of ATP; how it was run: as §1
[12] = compound: C=C(F)c1sc(CNCCCNc2cc(=O)c3ccccc3[nH]2)c(C)c1Br; assay: Ratio of Kcat to Km for Staphylococcus aureus MetRS A247E mutant in presence of tRNA; how it was run: as §2
[13] = compound: C=C(F)c1sc(CNCCCNc2cc(=O)c3ccccc3[nH]2)c(C)c1Br; assay: Activity of streptococcus aureus MetRS A247E mutant by scintillation proximity assay in presence of tRNA; settings: Staphylococcus aureus
[14] = compound: C=C(F)c1sc(CNCCCNc2cc(=O)c3ccccc3[nH]2)c(C)c1Br; assay: Activity of Staphylococcus aureus MetRS A247E mutant by ATP:PPi exchange assay in presence of methionine; how it was run: as §1
[15] = compound: C=C(F)c1sc(CNCCCNc2cc(=O)c3ccccc3[nH]2)c(C)c1Br; assay: Ratio of Kcat to Km for Staphylococcus aureus MetRS I57N mutant in presence of tRNA; how it was run: as §2
[16] = compound: C=C(F)c1sc(CNCCCNc2cc(=O)c3ccccc3[nH]2)c(C)c1Br; assay: Activity of Staphylococcus aureus MetRS I57N mutant by ATP:PPi exchange assay in presence of methionine; how it was run: as §1
[17] = compound: C=C(F)c1sc(CNCCCNc2cc(=O)c3ccccc3[nH]2)c(C)c1Br; assay: Activity of Staphylococcus aureus MetRS I57N mutant by ATP:PPi exchange assay in presence of ATP; how it was run: as §1
[18] = compound: C=C(F)c1sc(CNCCCNc2cc(=O)c3ccccc3[nH]2)c(C)c1Br; assay: Activity of streptococcus aureus MetRS I57N mutant by scintillation proximity assay in presence of tRNA; settings: Staphylococcus aureus
[19] = compound: C=C(F)c1sc(CNCCCNc2cc(=O)c3ccccc3[nH]2)c(C)c1Br; assay: Ratio of Kcat to Km for Staphylococcus aureus MetRS I57N mutant in presence of methionine; how it was run: as §3
[20] = compound: C=C(F)c1sc(CNCCCNc2cc(=O)c3ccccc3[nH]2)c(C)c1Br; assay: Ratio of Kcat to Km for Staphylococcus aureus MetRS I57N mutant in presence of ATP; how it was run: as §3
[21] = compound: C=C(F)c1sc(CNCCCNc2cc(=O)c3ccccc3[nH]2)c(C)c1Br; assay: Activity of Haemophilus influenzae MetRS by ATP:PPi exchange assay in presence of methionine
[22] = compound: C=C(F)c1sc(CNCCCNc2cc(=O)c3ccccc3[nH]2)c(C)c1Br; assay: Activity of Haemophilus influenzae MetRS by ATP:PPi exchange assay in presence of ATP

B1: Methionine--tRNA ligase (Thermus thermophilus (strain HB8 / ATCC 27634 / DSM 579)), P23395 (protein)
chain: MEKVFYVTTPIYYVNAEPHLGHAYTTVVADFLARWHRLDGYRTFFLTGTDEHGETVYRAAQAAGEDPKAFVDRVSGRFKRAWDLLGIAYDDFIRTTEERHKKVVQLVLKKVYEAGDIYYGEYEGLYCVSCERFYTEKELVEGLCPIHGRPVERRKEGNYFFRMEKYRPWLQEYIQENPDLIRPEGYRNEVLAMLAEPIGDLSISRPKSRVPWGIPLPWDENHVTYVWFDALLNYVSALDYPEGEAYRTFWPHAWHLIGKDILKPHAVFWPTMLKAAGIPMYRHLNVGGFLLGPDGRKMSKTLGNVVDPFALLEKYGRDALRYYLLREIPYGQDTPVSEEALRTRYEADLADDLGNLVQRTRAMLFRFAEGRIPEPVAGEELAEGTGLAGRLRPLVRELKFHVALEEAMAYVKALNRYINEKKPWELFKKEPEEARAVLYRVVEGLRIASILLTPAMPDKMAELRRALGLKEEVRLEEAERWGLAEPRPIPEEAPVLFPKKEAKVEAKPKEEAWIGIEDFAKVELRVAEVLAAEKHPNADRLLVLRLSLGNEERTVVSGIAKWYRPEELVGKKVVLVANLKPAKLRGIESQGMILAAQEGEALALVTVEGEVPPGAVVK
- Km [1]: 180 µM
- Km [2]: 18 µM

B2: Methionine--tRNA ligase (Staphylococcus aureus subsp. aureus MW2), Q8NY00 L213W (protein)
chain: MAKETFYITTPIYYPSGNLHIGHAYSTVAGDVIARYKRMQGYDVRYLTGTDEHGQKIQEKAQKAGKTEIEYLDEMIAGIKQLWAKLEISNDDFIRTTEERHKHVVEQVFERLLKQGDIYLGEYEGWYSVPDETYYTESQLVDPQYENGKIIGGKSPDSGHEVELVKEESYFFNISKYTDRLLEFYDQNPDFIQPPSRKNEMINNFIKPGLADWAVSRTSFNWGVHVPSNPKHVVYVWIDALVNYISALGYLSDDESLFNKYWPADIHLMAKEIVRFHSIIWPILLMALDLPLPKKVFAHGWILMKDGKMSKSKGNVVDPNILIDRYGLDATRYYLMRELPFGSDGVFTPEAFVERTNFDLANDLGNLVNRTISMVNKYFDGELPAYQGPLHELDEEMEAMALETVKSYTESMESLQFSVALSTVWKFISRTNKYIDETTPWVLAKDDSQKDMLGNVMAHLVENIRYAAVLLRPFLTHAPKEIFEQLNINNPQFMEFSSLEQYGVLTESIMVTGQPKPIFPRLDSEAEIAYIKESMQPPATEEEKEEIPSKPQIDIKDFDKVEIKAATIINAEHVKKSDKLLKIQVDLDSEQRQIVSGIAKFYTPDDIIGKKVAVVTNLKPAKLMGQKSEGMILSAEKDGVLTLVSLPSAIPNGAVIK
- Km [3]: 100 µM
- kcat [3]: 10 s⁻¹
- Km [4]: 1.7 µM
- kcat [4]: 0.54 s⁻¹
- Km [5]: 595 µM
- kcat/Km [6]: 320000 M⁻¹ s⁻¹
- kcat/Km [7]: 17000 M⁻¹ s⁻¹
- kcat/Km [8]: 100000 M⁻¹ s⁻¹

B3: Methionine--tRNA ligase (Staphylococcus aureus subsp. aureus MW2), Q8NY00 A247E (protein)
chain: MAKETFYITTPIYYPSGNLHIGHAYSTVAGDVIARYKRMQGYDVRYLTGTDEHGQKIQEKAQKAGKTEIEYLDEMIAGIKQLWAKLEISNDDFIRTTEERHKHVVEQVFERLLKQGDIYLGEYEGWYSVPDETYYTESQLVDPQYENGKIIGGKSPDSGHEVELVKEESYFFNISKYTDRLLEFYDQNPDFIQPPSRKNEMINNFIKPGLADLAVSRTSFNWGVHVPSNPKHVVYVWIDALVNYISELGYLSDDESLFNKYWPADIHLMAKEIVRFHSIIWPILLMALDLPLPKKVFAHGWILMKDGKMSKSKGNVVDPNILIDRYGLDATRYYLMRELPFGSDGVFTPEAFVERTNFDLANDLGNLVNRTISMVNKYFDGELPAYQGPLHELDEEMEAMALETVKSYTESMESLQFSVALSTVWKFISRTNKYIDETTPWVLAKDDSQKDMLGNVMAHLVENIRYAAVLLRPFLTHAPKEIFEQLNINNPQFMEFSSLEQYGVLTESIMVTGQPKPIFPRLDSEAEIAYIKESMQPPATEEEKEEIPSKPQIDIKDFDKVEIKAATIINAEHVKKSDKLLKIQVDLDSEQRQIVSGIAKFYTPDDIIGKKVAVVTNLKPAKLMGQKSEGMILSAEKDGVLTLVSLPSAIPNGAVIK
- kcat/Km [9]: 10000 M⁻¹ s⁻¹
- kcat/Km [10]: 50000 M⁻¹ s⁻¹
- Km [11]: 1140 µM
- kcat/Km [12]: 44000 M⁻¹ s⁻¹
- Km [13]: 1.3 µM
- kcat [13]: 0.057 s⁻¹
- Km [14]: 220 µM
- kcat [14]: 11 s⁻¹

B4: Methionine--tRNA ligase (Staphylococcus aureus subsp. aureus MW2), Q8NY00 I57N (protein)
chain: MAKETFYITTPIYYPSGNLHIGHAYSTVAGDVIARYKRMQGYDVRYLTGTDEHGQKNQEKAQKAGKTEIEYLDEMIAGIKQLWAKLEISNDDFIRTTEERHKHVVEQVFERLLKQGDIYLGEYEGWYSVPDETYYTESQLVDPQYENGKIIGGKSPDSGHEVELVKEESYFFNISKYTDRLLEFYDQNPDFIQPPSRKNEMINNFIKPGLADLAVSRTSFNWGVHVPSNPKHVVYVWIDALVNYISALGYLSDDESLFNKYWPADIHLMAKEIVRFHSIIWPILLMALDLPLPKKVFAHGWILMKDGKMSKSKGNVVDPNILIDRYGLDATRYYLMRELPFGSDGVFTPEAFVERTNFDLANDLGNLVNRTISMVNKYFDGELPAYQGPLHELDEEMEAMALETVKSYTESMESLQFSVALSTVWKFISRTNKYIDETTPWVLAKDDSQKDMLGNVMAHLVENIRYAAVLLRPFLTHAPKEIFEQLNINNPQFMEFSSLEQYGVLTESIMVTGQPKPIFPRLDSEAEIAYIKESMQPPATEEEKEEIPSKPQIDIKDFDKVEIKAATIINAEHVKKSDKLLKIQVDLDSEQRQIVSGIAKFYTPDDIIGKKVAVVTNLKPAKLMGQKSEGMILSAEKDGVLTLVSLPSAIPNGAVIK
- kcat/Km [15]: 25000 M⁻¹ s⁻¹
- Km [16]: 25 µM
- kcat [16]: 14 s⁻¹
- Km [17]: 820 µM
- Km [18]: 0.93 µM
- kcat [18]: 0.023 s⁻¹
- kcat/Km [19]: 560000 M⁻¹ s⁻¹
- kcat/Km [20]: 17000 M⁻¹ s⁻¹

B5: Methionine--tRNA ligase (Haemophilus influenzae (strain ATCC 51907 / DSM 11121 / KW20 / Rd)), P43828 (protein)
chain: MTTQPRKILVTCALPYANGAIHLGHMLEHIQADIWVRFQRMRGNKIHFVCADDAHGTPIMLNADKLGITPEELIAKAKADHIRDFAGFNISFDNYHSTHSEENKQLTAEIYNKLKANGFIKSKVISQLFDPEKNMFLPDRFVKGTCPKCKAEDQYGDNCEVCASTYSPMDLINPRSAVSGTTPIVKESEHFFFDLPAFEGMLKEWTRSGSLQSEIANKMQEWFESDLQQWDISRDAPYFGFEIPGAKDKFFYVWLDAPIGYMASFKNLCNREGIDFNEFWAEGSDAELYHFIGKDIVYFHSLFWPAMLEGSGYRKPTNVFAHGYVTVDGAKMSKSRGTFIQASTYLNHIDPECLRYYYAAKLNDRIEDLDFNLEDFVQRVNTDIVNKLVNLASRNAGFIAKRFEGKLADKLEDKSLFAEFTAQAEQIAAYYESREYNKTIREIMALTDKANKYIDEKAPWVIAKEEGKEAELQAVCSMGIELFRVLMSYLKPVLPKLAERAETFLQAELRWDNIHQPLLGHTLAPFKALFSRLEKKQIDAVVEETKALFAAANKAAEKTEAKPTALSAVEPIAETITIDDFAKLDMRVAKVLKCEAVPESNKLLRFELDLGDHTRQVFSGIKAAYNKPEELEGRFVIMVANLAPRKMKFGVSEGMILSAGTGGSDLFLLSADSGVTAGMQVK
- Km [21]: 250 µM
- Km [22]: 1200 µM
